# ChEMBL document CHEMBL5303300, “EUbOPEN Chemogenomics Library - Multiplex” (2023)
# Where “and” joins values, the source holds several entries; their conditions need not be identical. Equal entries are not always repeated.
# Test system: U2OS
# Test: Multiplex assay against U2OS
# Format: toxicity, cell-based
# Details: human, number of replicates 2
# Procedure, shortened: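 On a CQ1 microscope at 37°C and 5% CO2, live cells were imaged after compound addition. They had been stained at seeding with Hoechst33342, BioTracker Green Microtubule Cytoskeleton Dye, MitoTracker Red and Annexin V Alexa Fluor 680. CellPathfinder machine-learning gating assigned cells to Hoechst high-intensity objects or normal cells, normal cells to healthy, pyknosed or fragmented nuclei, and pyknosed cells to mitotic or apoptotic. Tubulin, mitochondrial-mass and membrane-permeability phenotypes are per cents of healthy-nucleus cells.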
# [1] = 12 h, 1 µM, compound concentration 1 uM
# [2] = 12 h, 10 µM, compound concentration 10 uM
# [3] = 24 h, 1 µM, compound concentration 1 uM
# [4] = 24 h, 10 µM, compound concentration 10 uM
# [5] = 48 h, 1 µM, compound concentration 1 uM
# [6] = 48 h, 10 µM, compound concentration 10 uM
smiles,measurement,setting,value
CS(=O)(=O)c1ccc(C(=O)Nc2cccc(COc3cc(F)c(Br)cc3CN3CC[C@H](O)C3)c2)c(Cl)c1.O=CO,Population Apoptotic (%),[1],62% and 55%
same,Population Hoechst High Intensity Objects (%),[1],0%
same,Population Pyknosed Nuclei (%),[1],19% and 14%
same,Population Apoptotic (%),[2],66% and 54%
same,Population Healthy Nuclei (%),[2],36% and 74%
same,Population Hoechst High Intensity Objects (%),[2],0%
same,Population Pyknosed Nuclei (%),[2],20% and 16%
same,Total Cell Count,[2],90 and 192
same,Population Apoptotic (%),[3],50% and 66%
same,Population Healthy Nuclei (%),[3],56%
same,Population Hoechst High Intensity Objects (%),[3],0%
same,Population Pyknosed Nuclei (%),[3],20% and 10%
same,Population Apoptotic (%),[4],82% and 73%
same,Population Healthy Nuclei (%),[4],33%
same,Population Hoechst High Intensity Objects (%),[4],0%
same,Population Pyknosed Nuclei (%),[4],19% and 26%
same,Total Cell Count,[4],86 and 214
same,Population Apoptotic (%),[5],58% and 92%
same,Population Fragmented Nuclei (%),[5],22%
same,Population Healthy Nuclei (%),[5],58%
same,Population Hoechst High Intensity Objects (%),[5],0%
same,Population Pyknosed Nuclei (%),[5],19% and 10%
same,Population Apoptotic (%),[6],88% and 84%
same,Population Healthy Nuclei (%),[6],26%
same,Population Hoechst High Intensity Objects (%),[6],0%
same,Population Pyknosed Nuclei (%),[6],28%
CC1=C(C)C(=O)C(C(CCCCCC(=O)O)c2ccccc2)=C(C)C1=O (centres undefined) [SERATRODAST],Population Apoptotic (%),[1],66% and 64%
same,Population Fragmented Nuclei (%),[1],11% and 5%
same,Population Healthy Nuclei (%),[1],80% and 84%
same,Population Hoechst High Intensity Objects (%),[1],0%
same,Population Membrane Permeable-Phenotype (%),[1],3% and 2%
same,Population Mitochondria Different-Phenotype (%),[1],3% and 0%
same,Population Mitotic Cells (%),[1],33% and 36%
same,Population Normal (%),[1],100%
same,Population Pyknosed Nuclei (%),[1],8% and 9%
same,Population Tubulin-Different-Phenotype (%),[1],100% and 92%
same,Population Apoptotic (%),[2],75% and 37%
same,Population Healthy Nuclei (%),[2],68% and 84%
same,Population Hoechst High Intensity Objects (%),[2],0%
same,Population Membrane Permeable-Phenotype (%),[2],0% and 1%
same,Population Mitochondria Different-Phenotype (%),[2],0%
same,Population Mitotic Cells (%),[2],25% and 62%
same,Population Normal (%),[2],100%
same,Population Pyknosed Nuclei (%),[2],5% and 11%
same,Population Tubulin-Different-Phenotype (%),[2],80% and 94%
same,Population Apoptotic (%),[3],75% and 54%
same,Population Fragmented Nuclei (%),[3],7% and 2%
same,Population Healthy Nuclei (%),[3],82% and 88%
same,Population Hoechst High Intensity Objects (%),[3],0%
same,Population Membrane Permeable-Phenotype (%),[3],3%
same,Population Mitochondria Different-Phenotype (%),[3],3% and 1%
same,Population Mitotic Cells (%),[3],25% and 45%
same,Population Normal (%),[3],100%
same,Population Pyknosed Nuclei (%),[3],10% and 8%
same,Population Tubulin-Different-Phenotype (%),[3],100% and 92%
same,Population Apoptotic (%),[4],50% and 66%
same,Population Healthy Nuclei (%),[4],70% and 88%
same,Population Hoechst High Intensity Objects (%),[4],0%
same,Population Membrane Permeable-Phenotype (%),[4],1% and 2%
same,Population Mitochondria Different-Phenotype (%),[4],1% and 0%
same,Population Mitotic Cells (%),[4],50% and 33%
same,Population Normal (%),[4],100%
same,Population Pyknosed Nuclei (%),[4],6%
same,Population Tubulin-Different-Phenotype (%),[4],92%
same,Population Apoptotic (%),[5],33% and 43%
same,Population Fragmented Nuclei (%),[5],4% and 3%
same,Population Healthy Nuclei (%),[5],89% and 91%
same,Population Hoechst High Intensity Objects (%),[5],0%
same,Population Membrane Permeable-Phenotype (%),[5],0% and 1%
same,Population Mitochondria Different-Phenotype (%),[5],0%
same,Population Mitotic Cells (%),[5],66% and 56%
same,Population Normal (%),[5],100%
same,Population Pyknosed Nuclei (%),[5],5% and 4%
same,Population Tubulin-Different-Phenotype (%),[5],100% and 94%
same,Population Apoptotic (%),[6],58%
same,Population Fragmented Nuclei (%),[6],12% and 3%
same,Population Healthy Nuclei (%),[6],79% and 90%
same,Population Hoechst High Intensity Objects (%),[6],0%
same,Population Membrane Permeable-Phenotype (%),[6],0% and 2%
same,Population Mitochondria Different-Phenotype (%),[6],0%
same,Population Mitotic Cells (%),[6],41%
same,Population Normal (%),[6],99%
same,Population Pyknosed Nuclei (%),[6],8% and 6%
same,Population Tubulin-Different-Phenotype (%),[6],89% and 95%
